The list is not random: actives were taken first. Their share in the collection is about 2.6%.
PG9 Ab binder: binders of HIV-1 gp120 antibody PG9, primary screen, biochemical, TR-FRET; HIV-1 gp120 / PG9 antibody interaction; TR-FRET gp120-PG9 antibody binding; inhibition, % at 6.7 µM; hit rate 0.43% among 360,000; AID 624416, 2012; in the data active = inhibition above about 8.5%
NR2E3 ag-1: inhibitors of NR2E3-RetCOR corepressor binding, primary screen, NR2E3 agonist project, biochemical, TR-FRET, GST-NR2E3, biotin-RetCOR. Photoreceptor-specific nuclear receptor (Homo sapiens), Q9Y5X4. 1536-well. inhibition of corepressor binding, % at 4.78 µM. hit rate 0.12% among 320,000. AID 2300, 2010;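 active = percent inhibition above the cutoff of mean plus 3 SD of all tested compounds, set per screening campaign, cut at about 20% in these data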
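System: GST-tagged NR2E3 plus biotinylated RetCOR corepressor; Amount: 1.35 nM GST-tagged NR2E3 final; Dosing: single nominal compound dose of 4.8 µM; Schedule: 5 h incubation at 4 °C; Technique: TR-FRET with europium anti-GST and streptavidin-D2, 340 nm excitation; Controls: biotin wells as high control, 0.6% DMSO wells as low control.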
NR1D1 modulator: modulators of Rev-erb alpha DNA binding, primary screen, biochemical, FITC-DNA, fluorescence polarization, uHTS. Rev-erbα–FITC-DNA binding, 90 min. activity, % at 10 µM. hit rate 0.79% among 370,000. AID 1259318, 2017;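 active = activity above about 14%, limit read from the data; passing the limit was not always enough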
Target sequence (P20393 whole entry, looked up): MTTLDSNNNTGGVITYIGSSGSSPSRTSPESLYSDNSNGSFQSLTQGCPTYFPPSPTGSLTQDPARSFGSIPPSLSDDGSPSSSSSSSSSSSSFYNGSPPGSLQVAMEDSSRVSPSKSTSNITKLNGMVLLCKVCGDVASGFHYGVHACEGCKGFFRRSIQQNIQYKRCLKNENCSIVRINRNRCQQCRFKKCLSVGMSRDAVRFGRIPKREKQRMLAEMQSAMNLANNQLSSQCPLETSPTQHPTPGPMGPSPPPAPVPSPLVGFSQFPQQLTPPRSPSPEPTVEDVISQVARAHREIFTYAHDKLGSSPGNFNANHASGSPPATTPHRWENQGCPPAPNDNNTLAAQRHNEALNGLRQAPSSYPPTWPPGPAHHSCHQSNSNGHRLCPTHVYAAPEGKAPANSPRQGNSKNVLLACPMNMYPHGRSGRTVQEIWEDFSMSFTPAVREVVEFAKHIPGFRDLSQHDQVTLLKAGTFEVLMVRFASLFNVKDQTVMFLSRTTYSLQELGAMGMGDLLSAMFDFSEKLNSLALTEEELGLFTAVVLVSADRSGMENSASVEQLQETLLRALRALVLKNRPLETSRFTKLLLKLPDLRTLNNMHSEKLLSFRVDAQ
rCAG binder: binders of r(CAG) RNA repeats, primary screen, biochemical, fluorescence | inhibition, % at 3 µM | AID 651821, 2012 | r(CAG) RNA repeat, TO-PRO-1 dye displacement fluorescence | hit rate 1.3% among 370,000;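 active = inhibition above the plate cutoff, the mean of all test compounds on that plate plus 3 SD, cut at about 35% in these data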;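 also: higher means more dye released from RNA so lower well fluorescence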
NR2E3 ag-2: NR2E3 agonists in two-hybrid cells, primary screen, cell-based, luminescence, CHO-S, Gal4-NCOR/VP16-NR2E3 | inhibition of corepressor binding, % at 3.98 µM | Photoreceptor-specific nuclear receptor (Homo sapiens), Q9Y5X4 | hit rate 0.35% among 360,000 | AID 602229, 2012 | luciferase;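 active = inhibition above the mean of all tested compounds plus 3 SD, cut at about 70% in these data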;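 also: higher means lower luciferase signal from less NR2E3 corepressor binding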
rCAG bind conf: small molecules binding CAG repeat RNA – biochemical, fluorescence, confirmation | r(CAG) RNA repeat, TO-PRO-1 dye displacement fluorescence | hit rate 70% among 4,300 | inhibition, % at 3 µM | AID 652065, 2013 | shares compounds with rCAG binder;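 active = inhibition above a per-plate cutoff, the mean inhibition of sample wells plus 3 SD, cut at about 35% in these data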;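 also: loss of TO-PRO-1 fluorescence as compound displaces dye from 1x1 AA loop RNA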
DNA CAG counter: displacement of TO-PRO-1 from CAG DNA duplex, counter-screen for rCAG RNA repeat binder project, biochemical, fluorescence, TO-PRO-1 dye, d(CAG) DNA oligo | hit rate 94% among 4,300 | AID 652068, 2013 | shares compounds with rCAG binder | d(CAG) DNA oligo TO-PRO-1 dye displacement | inhibition, % at 3 µM;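 active = inhibition above its plate's cutoff, the mean test-well inhibition plus 3 SD, cut at about 4.8% in these data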;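 also: hits displace the dye from DNA and so lower well fluorescence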
DNA CAG DR: inhibitors of DNA CAG/GTC TO-PRO-1 complex, dose response, counter-screen for rCAG RNA repeat binder project, biochemical, fluorescence, TO-PRO-1 dye. shares compounds with rCAG binder. DNA CAG/GTC duplex TO-PRO-1 dye displacement fluorescence. IC50, µM. hit rate 20% among 250. AID 686960, 2013; in the data active = IC50 below about 10 µM
A number is an active result.

What do the screens show for `CC(C)(C)c1ccc(S(=O)(=O)NC(=O)C2(C)CCN2C(=O)Cc2ccc(-c3ccccc3)cc2)cc1` (stereo not given)?
PG9 Ab binder: inactive; NR1D1 modulator: inactive; rCAG binder: 72.4; NR2E3 ag-2: inactive; rCAG bind conf: 86.0; DNA CAG counter: 49.4

How did C[C@@H]1CN[C@@H](CCO)/C1=C\c1ccccc1 do in these assays?
PG9 Ab binder: inactive; NR1D1 modulator: inactive; rCAG binder: inactive; NR2E3 ag-2: inactive

Results for C[C@H](c1ccccc1)N1C[C@@H](COCc2ccccc2)Oc2cccc(F)c2S1(=O)=O ?
PG9 Ab binder: inactive; NR1D1 modulator: inactive; rCAG binder: inactive

How did CCc1nnc(NS(=O)(=O)c2ccc(NC(=S)NC(=O)c3ccc(OC)cc3)cc2)s1 do in these assays?
PG9 Ab binder: inactive; NR2E3 ag-1: inactive; NR1D1 modulator: inactive; rCAG binder: 70.5; NR2E3 ag-2: inactive; rCAG bind conf: 66.6; DNA CAG counter: 33.4

What do the screens show for `O=c1[nH]c(Nc2ccccc2)cc2cc(Br)ccc12`?
PG9 Ab binder: inactive; NR2E3 ag-1: inactive; NR1D1 modulator: inactive; rCAG binder: 37.5; NR2E3 ag-2: inactive; rCAG bind conf: inactive; DNA CAG counter: 15.2

How did CCc1nnc(NS(=O)(=O)c2ccc(NC(=S)NC(=O)c3ccc(OC)c(OC)c3)cc2)s1 do in these assays?
PG9 Ab binder: inactive; NR2E3 ag-1: inactive; NR1D1 modulator: inactive; rCAG binder: 67.6; NR2E3 ag-2: inactive; rCAG bind conf: 68.2; DNA CAG counter: 32.4

Results for Cc1ccc(NC(=O)c2sc3nc(C)nc(N4CCN(c5ccccn5)CC4)c3c2C)c(C)c1 ?
PG9 Ab binder: inactive; NR2E3 ag-1: inactive; NR1D1 modulator: inactive; rCAG binder: inactive; NR2E3 ag-2: inactive

How did COc1ccc(C)cc1NC(=S)NNC(=O)c1c(Br)cnn1C do in these assays?
PG9 Ab binder: inactive; NR2E3 ag-1: inactive; NR1D1 modulator: inactive; rCAG binder: 54; NR2E3 ag-2: inactive; rCAG bind conf: inactive; DNA CAG counter: 4.4

What do the screens show for `O=C(/C=C/c1ccccc1)c1cc(Br)ccc(=O)c1O`?
PG9 Ab binder: inactive; NR2E3 ag-1: inactive; NR1D1 modulator: inactive; rCAG binder: 51; NR2E3 ag-2: inactive; rCAG bind conf: 41; DNA CAG counter: 17

What do the screens show for `CCOC(=O)C1=CCN(S(=O)(=O)c2ccc(F)cc2)C1c1ccc(Cl)cc1` (stereo not given)?
PG9 Ab binder: inactive; NR1D1 modulator: inactive; rCAG binder: inactive

What do the screens show for `CCOC1=C2CN(S(=O)(=O)c3ccc(C)cc3)CC[C@@H]2N(S(=O)(=O)c2ccc(C)cc2)[C@H](c2ccccc2)C1`?
PG9 Ab binder: inactive; NR1D1 modulator: inactive; rCAG binder: inactive; NR2E3 ag-2: inactive

What do the screens show for `C/C(N)=C(/C#N)C(=O)CSc1nc2ccccc2c(=O)n1Cc1ccc(F)cc1`?
PG9 Ab binder: inactive; NR2E3 ag-1: inactive; NR1D1 modulator: inactive; rCAG binder: inactive; NR2E3 ag-2: inactive

What do the screens show for `Cc1ccc(S(=O)(=O)N2CCN(C(=O)CSc3ccccn3)CC2)c(C)c1`?
PG9 Ab binder: inactive; NR2E3 ag-1: inactive; NR1D1 modulator: inactive; rCAG binder: inactive; NR2E3 ag-2: inactive

What do the screens show for `NC1(N2SC(S)=C3CCCC=C32)CCCCC1`?
PG9 Ab binder: inactive; NR1D1 modulator: inactive; rCAG binder: inactive

What do the screens show for `COc1ccc(NS(=O)(=O)c2cccc(C(=O)NN=Cc3cc(Br)c(O)c(Br)c3)c2)cc1`?
PG9 Ab binder: inactive; NR1D1 modulator: inactive; rCAG binder: 39; NR2E3 ag-2: inactive; rCAG bind conf: 43; DNA CAG counter: 17

How did Cc1ccc2c(=O)cc(C(=O)Nc3ccc(S(=O)(=O)Nc4onc(C)c4C)cc3)oc2c1 do in these assays?
PG9 Ab binder: inactive; NR2E3 ag-1: inactive; NR1D1 modulator: inactive; rCAG binder: 61; NR2E3 ag-2: inactive; rCAG bind conf: 37; DNA CAG counter: 11

How did COc1ccc(CCNC(=O)CNC(=O)c2ccc(Br)o2)cc1OC do in these assays?
PG9 Ab binder: inactive; NR2E3 ag-1: inactive; NR1D1 modulator: inactive; rCAG binder: inactive; NR2E3 ag-2: inactive

How did CC(C)(C)c1ccc(CC(=O)N2CCC2(C)C(=O)NS(=O)(=O)c2cccc(Cl)c2)cc1 (stereo not given) do in these assays?
PG9 Ab binder: inactive; NR1D1 modulator: inactive; rCAG binder: 54.9; NR2E3 ag-2: inactive; rCAG bind conf: 49.3; DNA CAG counter: 15.9

How did Cc1ccc2nc(NC(=O)c3ccc(NS(=O)(=O)c4cccs4)cc3)sc2c1 do in these assays?
PG9 Ab binder: inactive; NR2E3 ag-1: inactive; NR1D1 modulator: inactive; rCAG binder: 43; NR2E3 ag-2: inactive; rCAG bind conf: 61; DNA CAG counter: 23

How did CNS(=O)(=O)c1cccc(C(=O)OCC(=O)NC(C)CCc2ccccc2)c1 (stereo not given) do in these assays?
PG9 Ab binder: inactive; NR2E3 ag-1: inactive; NR1D1 modulator: inactive; rCAG binder: inactive; NR2E3 ag-2: inactive

How did Cc1cc(C)cc(CC(=O)N2CCC2(C)C(=O)NS(=O)(=O)c2ccc(C(C)(C)C)cc2)c1 (stereo not given) do in these assays?
PG9 Ab binder: inactive; NR1D1 modulator: inactive; rCAG binder: 57.8; NR2E3 ag-2: inactive; rCAG bind conf: 50.0; DNA CAG counter: 15.1

How did O=C1NN(c2cccc(Br)c2)C(=O)/C1=C\c1ccccc1 do in these assays?
PG9 Ab binder: inactive; NR2E3 ag-1: inactive; NR1D1 modulator: inactive; rCAG binder: 77; NR2E3 ag-2: inactive; rCAG bind conf: 39; DNA CAG counter: 11

What do the screens show for `Cc1ccc(C)c(S(=O)(=O)C(C#N)c2nc3ccccc3nc2N2CC(C)OC(C)C2)c1` (stereo not given)?
PG9 Ab binder: inactive; NR2E3 ag-1: inactive; NR1D1 modulator: inactive; rCAG binder: 37.9; NR2E3 ag-2: inactive; rCAG bind conf: 74.5; DNA CAG counter: 41.2

Bioassay records: PubChem, several laboratories
